Data from ChEMBL document CHEMBL5712898, “H3K27me1 is essential for MMP-9-dependent H3N-terminal tail proteolysis during osteoclastogenesis” (Epigenetics Chromatin, 2018).
Active and inactive are the calls of the source. The rule behind the calls is not given here.

Legend:
Osteoclast [1] = test: Inhibition of EZH1/2 in M-CSF/RANKL-induced OCP cells (unknown origin) assessed as reduction in H3K27me2 level at 2 uM cultured for 0, 1, 3, and 5 days with RANKL by Western blot analysis; conditions: Homo sapiens, time 5.0 day
Osteoclast [2] = test: Inhibition of EZH1/2 in M-CSF/RANKL-induced OCP cells (unknown origin) assessed as reduction in H3K27me3 level at 2 uM cultured for 0, 1, 3, and 5 days with RANKL by Western blot analysis; conditions: Homo sapiens, time 5.0 day
Osteoclast [3] = test: Inhibition of EZH1/2 in M-CSF/RANKL-induced OCP cells (unknown origin) assessed as reduction in H3NT proteolysis at 2 uM cultured for 0, 1, 3, and 5 days with RANKL by Western blot analysis; conditions: Homo sapiens, time 5.0 day
[4] = target: Matrix metalloproteinase-9 (Homo sapiens) (UniProt P14780); test: Inhibition of MMP-9 in M-CSF/RANKL-induced OCP cells (unknown origin) assessed as reduction in Lif mRNA expression at 10 nM cultured for 3 days with RANKL by RT-qPCR analysis; type: cell-based; conditions: Osteoclast, time 3.0 day
In short: (§1)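 OCP cells were induced for 3 days with 30 ng/ml M-CSF and 50 ng/ml RANKL, with BIX01294 (1.5 µM) and/or MMP-9 inhibitor I (10 nM) added to the medium. Nfatc1, Lif and Xpr1 transcripts were quantified by RT-qPCR as fold change. Data are given as mean ± SD.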

[5] = target: Matrix metalloproteinase-9 (Homo sapiens) (UniProt P14780); test: Inhibition of MMP-9 in M-CSF/RANKL-induced OCP cells (unknown origin) assessed as reduction in Lif mRNA expression at 10 nM co-treated with BIX01294 cultured for 3 days with RANKL by RT-qPCR analysis; type: cell-based; conditions: Osteoclast, time 3.0 day
In short: as §1

[6] = target: Matrix metalloproteinase-9 (Homo sapiens) (UniProt P14780); test: Inhibition of MMP-9 in M-CSF/RANKL-induced OCP cells (unknown origin) assessed as reduction in accumulation of G9a in the P region of Nfatc1 gene at 10 nM cultured for 3 days with RANKL by ChIPac-qPCR analysis; type: cell-based; conditions: Osteoclast, time 3.0 day
[7] = target: Matrix metalloproteinase-9 (Homo sapiens) (UniProt P14780); test: Inhibition of MMP-9 in M-CSF/RANKL-induced OCP cells (unknown origin) assessed as reduction in accumulation of H3K27me1 in the CR region of Lif gene at 10 nM cultured for 3 days with RANKL by ChIPac-qPCR analysis; type: cell-based; conditions: Osteoclast, time 3.0 day
In short: (§2)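 Cells were 3-day RANKL-induced OCP cultures (30 ng/ml M-CSF, 50 ng/ml RANKL) with inhibitor in the medium. Chromatin was fixed with […], acetylated with 20 mM acetic anhydride, and immunoprecipitated; crosslinks were reversed overnight at 65 °C. Occupancy was measured by qPCR at the Nfatc1 promoter, the Lif coding region and the Xpr1 promoter plus coding region. Data are given as mean ± SD.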

[8] = target: Matrix metalloproteinase-9 (Homo sapiens) (UniProt P14780); test: Inhibition of MMP-9 in M-CSF/RANKL-induced OCP cells (unknown origin) assessed as reduction in Xpr1 mRNA expression at 10 nM co-treated with BIX01294 cultured for 3 days with RANKL by RT-qPCR analysis; type: cell-based; conditions: Osteoclast, time 3.0 day
In short: as §1

[9] = target: Matrix metalloproteinase-9 (Homo sapiens) (UniProt P14780); test: Inhibition of MMP-9 in M-CSF/RANKL-induced OCP cells (unknown origin) assessed as reduction in Nfatc1 mRNA expression at 10 nM cultured for 3 days with RANKL by RT-qPCR analysis; type: cell-based; conditions: Osteoclast, time 3.0 day
In short: as §1

[10] = target: Matrix metalloproteinase-9 (Homo sapiens) (UniProt P14780); test: Inhibition of MMP-9 in M-CSF/RANKL-induced OCP cells (unknown origin) assessed as reduction in accumulation of G9a in the P and CR region of Xpr1 gene at 10 nM cultured for 3 days with RANKL by ChIPac-qPCR analysis; type: cell-based; conditions: Osteoclast, time 3.0 day
[11] = target: Matrix metalloproteinase-9 (Homo sapiens) (UniProt P14780); test: Inhibition of MMP-9 in M-CSF/RANKL-induced OCP cells (unknown origin) assessed as reduction in Xpr1 mRNA expression at 10 nM cultured for 3 days with RANKL by RT-qPCR analysis; type: cell-based; conditions: Osteoclast, time 3.0 day
In short: as §1

[12] = target: Matrix metalloproteinase-9 (Homo sapiens) (UniProt P14780); test: Inhibition of MMP-9 in M-CSF/RANKL-induced OCP cells (unknown origin) assessed as reduction in H3NT proteolysis at 10 nM cultured for 0, 1, 3, and 5 days with RANKL by Western blot analysis; type: cell-based; conditions: Osteoclast, time 5.0 day
In short: (§3)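 Osteoclast precursor cells cultured with 30 ng/ml M-CSF plus 50 ng/ml RANKL for 0, 1, 3 or 5 days, with BIX01294 (1.5 µM) and/or MMP-9 inhibitor I (10 nM) in the medium. Nuclei were isolated in HEPES pH 7.4 sucrose buffer with 0.2% Triton X-100, and chromatin was extracted in EDTA/EGTA buffer. Cleaved H3 was detected as a faster-migrating band on Western blot with H3 C-terminal antibody.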

[13] = target: Matrix metalloproteinase-9 (Homo sapiens) (UniProt P14780); test: Inhibition of MMP-9 in M-CSF/RANKL-induced OCP cells (unknown origin) assessed as reduction in accumulation of H3K27me1 in the P region of Nfatc1 gene at 10 nM cultured for 3 days with RANKL by ChIPac-qPCR analysis; type: cell-based; conditions: Osteoclast, time 3.0 day
In short: as §2

[14] = target: Matrix metalloproteinase-9 (Homo sapiens) (UniProt P14780); test: Inhibition of MMP-9 in M-CSF/RANKL-induced OCP cells (unknown origin) assessed as reduction in Nfatc1 mRNA expression at 10 nM co-treated with BIX01294 cultured for 3 days with RANKL by RT-qPCR analysis; type: cell-based; conditions: Osteoclast, time 3.0 day
In short: as §1

[15] = target: Matrix metalloproteinase-9 (Homo sapiens) (UniProt P14780); test: Inhibition of MMP-9 in M-CSF/RANKL-induced OCP cells (unknown origin) assessed as reduction in accumulation of G9a in the CR region of Lif gene at 10 nM cultured for 3 days with RANKL by ChIPac-qPCR analysis; type: cell-based; conditions: Osteoclast, time 3.0 day
[16] = target: Matrix metalloproteinase-9 (Homo sapiens) (UniProt P14780); test: Inhibition of MMP-9 in M-CSF/RANKL-induced OCP cells (unknown origin) assessed as reduction in accumulation of H3K27me1 in the P and CR region of Xpr1 gene at 10 nM cultured for 3 days with RANKL by ChIPac-qPCR analysis; type: cell-based; conditions: Osteoclast, time 3.0 day
In short: as §2

[17] = target: Matrix metalloproteinase-9 (Homo sapiens) (UniProt P14780); test: Inhibition of MMP-9 in M-CSF/RANKL-induced OCP cells (unknown origin) assessed as reduction in H3NT proteolysis at 10 nM co-treated with 1.5 uM BIX01294 cultured for 0, 1, 3, and 5 days with RANKL by Western blot analysis; type: cell-based; conditions: Osteoclast, time 5.0 day
In short: as §3

[18] = target: Matrix metalloproteinase-9 (Homo sapiens) (UniProt P14780); test: Inhibition of MMP-9 in M-CSF/RANKL-induced OCP cells (unknown origin) assessed as reduction in TRAP-positive cells at 10 nM co-treated with 1.5 uM BIX01294 cultured for 0, 1, 3, and 5 days with RANKL by light microscopic analysis; type: cell-based; conditions: Osteoclast, time 5.0 day
In short: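 OCP cells were differentiated with 30 ng/ml M-CSF and 50 ng/ml RANKL, with media carrying BIX01294 (1.5 µM) and/or MMP-9 inhibitor I (10 nM). On days 0, 1, 3 and 5 cells were formaldehyde-fixed and stained for tartrate-resistant acid phosphatase with an acid phosphatase leukocyte kit. TRAP-positive cells with three or more nuclei were counted as osteoclasts under a light microscope.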

Chain of Matrix metalloproteinase-9 (Homo sapiens) (P14780 whole entry): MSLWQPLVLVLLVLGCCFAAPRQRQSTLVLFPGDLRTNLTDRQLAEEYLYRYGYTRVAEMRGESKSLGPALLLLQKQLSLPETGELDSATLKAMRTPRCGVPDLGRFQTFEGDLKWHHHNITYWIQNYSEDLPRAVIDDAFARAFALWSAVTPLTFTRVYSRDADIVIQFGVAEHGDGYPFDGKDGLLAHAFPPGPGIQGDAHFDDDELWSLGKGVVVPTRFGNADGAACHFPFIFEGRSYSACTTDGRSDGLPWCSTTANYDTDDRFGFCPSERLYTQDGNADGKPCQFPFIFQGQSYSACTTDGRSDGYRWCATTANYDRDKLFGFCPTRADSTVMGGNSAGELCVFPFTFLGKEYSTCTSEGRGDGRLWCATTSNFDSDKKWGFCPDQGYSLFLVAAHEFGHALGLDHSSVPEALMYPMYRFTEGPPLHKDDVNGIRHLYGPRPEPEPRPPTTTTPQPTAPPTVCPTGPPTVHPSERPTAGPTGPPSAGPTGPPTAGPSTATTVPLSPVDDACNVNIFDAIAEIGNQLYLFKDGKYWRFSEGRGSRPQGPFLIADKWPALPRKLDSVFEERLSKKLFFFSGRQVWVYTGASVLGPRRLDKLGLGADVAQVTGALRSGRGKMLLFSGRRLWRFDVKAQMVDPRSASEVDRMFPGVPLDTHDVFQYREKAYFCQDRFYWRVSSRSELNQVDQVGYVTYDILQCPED

inhibition [4] | inhibition [5] | inhibition [6] | inhibition [7] | inhibition [8] | inhibition [9] | inhibition [10] | inhibition [11] | inhibition [12] | inhibition [13] | inhibition [14] | inhibition [15] | inhibition [16] | inhibition [17] | inhibition [18] | SMILES | inhibition (Osteoclast [1]) | inhibition (Osteoclast [2]) | inhibition (Osteoclast [3])
– | – | – | – | – | – | – | – | – | – | – | – | – | – | – | CCCc1cc(C)[nH]c(=O)c1CNC(=O)c1cc(-c2ccc(N3CCN(C(C)C)CC3)nc2)cc2c1cnn2C(C)C | Active | Active | inactive
Active | Active | inactive | inactive | Active | Active | inactive | Active | Active | inactive | Active | inactive | inactive | Active | Active | CCN(CC)Cc1cc(C)c(N(Cc2ccccc2)S(=O)(=O)c2ccc(OC)cc2)c(C(=O)NO)c1 | – | – | –
